Screening results from PubChem BioAssay.
RBBP9 inh: inhibitors of human serine hydrolase RBBP9 | O75884 | recombinant RBBP9, FP-Rh probe fluorescence polarization | inhibition, % at 7.94 µM | actives 0.2% (n = 220,000) | AID 1515;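 active = inhibition above the campaign mean of all tested compounds plus 3 SD, cut at about 14% in these data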;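 also: plate controls were DMSO wells with RBBP9 for no effect and wells lacking RBBP9 protein for full effect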
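Test system: recombinant human RBBP9; Timing: 30 min then 45 min, 25 °C; Detection: fluorescence polarization; Control set: RBBP9 with DMSO as uninhibited control, no-protein wells as full inhibition; Compound dosing: one concentration, 7.94 µM nominal, 0.794% DMSO; Probe or stimulus: FP-Rh activity-based probe, 375 nM before mixing.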
ALR H2O2 inh: human ALR oxidase inhibition via reduced H2O2; P55789; purified ALR, DTT oxidation, H2O2 HRP-luminol luminescence; AID 485317; inhibition, % (test concentration not listed); actives 3.8% (n = 290,000);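 active = mean replicate inhibition above about 79%, with every replicate also reaching it, limit read from the data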
Target sequence (P55789 whole entry, looked up): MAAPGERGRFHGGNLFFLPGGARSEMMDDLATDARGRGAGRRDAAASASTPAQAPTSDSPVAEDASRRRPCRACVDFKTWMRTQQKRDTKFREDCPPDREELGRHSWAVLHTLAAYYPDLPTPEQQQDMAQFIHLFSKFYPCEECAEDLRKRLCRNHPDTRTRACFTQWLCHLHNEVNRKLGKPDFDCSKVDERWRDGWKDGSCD
SUMO HTRF inh: inhibitors of human SUMOylation (UBC9); HTRF SUMOylation assay, SAE1/SAE2 + UBC9, in vitro; actives 0.36% (n = 290,000); AID 2006; inhibition, % at 35 µM; P63279; in the data active = inhibition above about 50%, passing the limit was not always enough
Target sequence (P63279 whole entry, looked up): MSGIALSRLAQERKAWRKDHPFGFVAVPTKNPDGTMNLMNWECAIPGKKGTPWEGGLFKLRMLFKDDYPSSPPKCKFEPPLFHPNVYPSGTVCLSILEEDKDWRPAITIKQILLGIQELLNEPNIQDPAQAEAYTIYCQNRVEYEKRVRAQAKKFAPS
PREPL inh: inhibits the human prolyl oligopeptidase-like enzyme | Q4J6C6 | recombinant PREPL, fluorescence polarization activity-based probe | inhibition, % at 5.96 µM | actives 0.68% (n = 320,000); in the data active = inhibition above about 43%;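 also: 0% = enzyme with DMSO and 100% = wells lacking enzyme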
Rin1-Abl PPI inh: blocks binding of human Rin1 to Abl. AID 588664. P00519+Q13671. actives 0.4% (n = 360,000). inhibition, % at 7.35 µM. TR-FRET Rin1/Abl binding, biochemical; in the data active = inhibition above about 5%, passing the limit was not always enough
UBC13 polyUb: human UBC13 polyubiquitination inhibition | P61088 | UBC13 polyubiquitin chain formation, TR-FRET | inhibition, % at 20 µM | actives 0.47% (n = 330,000) | AID 485273; in the data active = inhibition above about 45%, passing the limit was not always enough
Target sequence (P61088 whole entry, looked up): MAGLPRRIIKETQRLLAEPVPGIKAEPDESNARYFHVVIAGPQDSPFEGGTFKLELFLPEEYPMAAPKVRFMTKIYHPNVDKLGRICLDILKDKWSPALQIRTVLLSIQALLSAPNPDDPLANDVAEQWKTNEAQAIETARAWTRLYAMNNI
Numbers without * were called inactive; x = not tested or not shown. The list is not random: actives were taken first. Their share in the collection is about 4.3%.

SMILES	RBBP9 inh	ALR H2O2 inh	SUMO HTRF inh	PREPL inh	Rin1-Abl PPI inh	UBC13 polyUb
Cc1[nH]c2ccccc2c1/C=N/NC(=O)CNC(=O)Cc1ccccc1	x	32	14	10	2	-8
COc1ccc(C(=O)OCC(=O)NC2CCCCCCC2)cc1OC	x	-6	x	4	7	6
COc1ccccc1C(=O)Nc1ccc(N2CCCCC2)cc1	-9	83*	-13	9	-2	-4
O=C(Nc1ccc(SC(F)F)cc1)c1ccccc1F	-6	99*	-4	-2	0	3
O=C(/C=C/c1ccccc1)C1C(=O)c2ccccc2C1=O	-9	15	59*	8	-2	-24
S=C1NC(c2ccccc2)N2C(=S)NC(c3ccccc3)N12 (centres undefined)	-4	98*	8	-6	-1	-3
O=C(O)CN1C(=O)/C(=C\c2cccc(OCc3ccc(Cl)cc3)c2)SC1=S	x	97*	28	-16	1	-27
CCOC(=O)c1[nH]c(C)c(C(=O)N2CCN(c3ccc(F)cc3)CC2)c1C	-3	90*	8	8	1	-5
O=C(NCCc1ccc(Cl)cc1Cl)C1=CC=CN2CCS(=O)(=O)N=C12	x	-3	x	5	-1	17
Nc1ccc2nc[nH]c2c1	-12	99*	-2	9	-14	-12
CNc1nnc(SCC(=O)c2cc(C)n(C3CC3)c2C)s1	x	92*	x	18	1	14
Cc1ccc(S(=O)(=O)Nc2ccccc2-c2ccccc2NS(=O)(=O)c2ccc(C)cc2)cc1	-6	2	-1	1	-2	-26
CCOc1ccc(NC(=O)CSc2nc(O)c(C)c(=O)n2-c2ccc(F)cc2)cc1	x	100*	5	9	-1	3
CC(=O)Nc1ccc(NC(=O)CSc2nc3nc(-c4cccs4)cc(C(F)(F)F)c3c(=O)[nH]2)cc1	5	99*	32	-3	0	-7
CCN1CCCc2cc(CN(CCN3CCOCC3)C(=S)Nc3ccc(OC)c(Cl)c3)ccc21	-2	99*	-5	9	-4	12
CC(=O)N(C)c1ccc(NC(=S)Nc2cccc3ccccc23)cc1	-5	-101	95*	21	-2	-32
COc1cccc2cc(-c3ccnc(=S)[nH]3)oc12	-5	99*	12	4	x	-6
Cc1ccc(-c2nc(Nc3cccc(C)c3)sc2CC(=O)O)cc1	4	98*	22	19	-1	2
C=CCSC1=N/C(=C\C=C\c2ccco2)C(=O)S1	-4	99*	43	11	5	-15
COc1ccc2cc(C(=O)N3CCCC(Nc4ccc(F)cc4)C3)n(C)c2c1 (centres undefined)	x	25	-1	17	0	0
COc1cc(C(=O)NCc2nnc(SCC(=O)NCCc3ccccc3)o2)cc(OC)c1OC	x	-1	13	14	-4	-7
CC1=C(C)CS(=O)N(S(=O)(=O)c2ccccc2)C1 (centres undefined)	-6	99*	13	6	-5	-10
CC(=O)Cc1nsc(NC(=O)c2ccc(COc3ccccc3)o2)n1	-9	98*	22	2	1	-2
Cc1ccsc1C(=O)N1CCCC1(C)C(=O)NCC(C)C (centres undefined)	x	x	x	x	0	x
O=C1C2C3C=CC(CC3)C2C(=O)N1/N=C/c1ccc(O)c(O)c1 (centres undefined)	-4	x	-7	10	6	-3
SMILES	RBBP9 inh	ALR H2O2 inh	SUMO HTRF inh	PREPL inh	Rin1-Abl PPI inh	UBC13 polyUb
CCOc1ccc2nc(NC(=O)CSc3nc(-c4ccccc4)c(C#N)c(=O)[nH]3)sc2c1	-13	x	34	x	-5	-9
O=C(CNC(=O)c1ccc(Br)o1)NCC1CCCCC1	x	x	x	3	5	-6
O=C(O)c1cccc2c1C(=O)c1ccc(-c3ccc(F)cc3OCc3ccccc3)cc1S2(=O)=O	x	98*	x	36	-2	-20
Cc1cc(C(=O)CSc2ncnc3ccccc23)c(C)n1C1CC1	x	98*	x	9	1	12
COC(=O)c1c(NS(=O)(=O)Cc2ccccc2)sc2c1CCCC2	2	91*	0	10	-2	-5
O=C(CCc1ccncc1)N1CCCC(Nc2ccc(F)cc2)C1 (centres undefined)	x	56	6	2	4	-4
COc1ccccc1N1CCN(C(=O)c2ccc3[nH]c(C)c(C)c3c2)CC1	x	9	6	-2	2	-10
CC(C)n1cnnc1SCC(=O)Nc1ccc(N2CCCCC2)cc1	x	99*	x	5	2	1
O=C1NC[C@H](Cc2ccccc2)N(CC2CCN(CCC34CC5CC(CC(C5)C3)C4)CC2)C1=O	x	x	x	x	-2	x
Cc1nnc(SCC(=O)c2ccccc2)n1Cc1ccccc1	-7	85*	-3	-5	2	-21
Oc1ccc(Cl)cc1CNc1cccc2cccnc12	x	x	66*	22	3	-104
COc1ccc2c(c1)-c1nc(/N=C/c3c(O)ccc4ccccc34)sc1CC2	2	x	57*	x	-2	x
COc1ccc(N(C(=O)CSCC(=O)Nc2cc(C)on2)C(C(=O)NC2CCCCC2)c2ccc(O)c(O)c2)cc1 (centres undefined)	-5	85*	2	18	-1	-5
Cc1csc(SCC(=O)Nc2ccc(Cl)cn2)n1	3	92*	19	0	2	-16
CN1CCN(/N=C/c2nc(-c3ccccc3Cl)n3ccccc23)CC1	-9	98*	-6	-3	-4	-9
Cc1c(Br)cc(C(=O)NCc2ccco2)c(C)c1C	-7	98*	20	7	-3	-5
O=C(O)c1cccc(-n2c(/C=C/c3ccccc3)nc3ccccc3c2=O)c1	x	78*	4	9	-4	-15
CC(C)Nc1nc(NC(C)C)nc(Oc2ccc(/C=N/O)cc2)n1	-17	x	x	-10	2	2
OCC[C@H]1C[C@@H](O)[C@H](O)[C@@]2(Cc3ccccc3O2)O1	x	-25	x	14	0	3
COc1ccccc1NC(=S)N1CC(C)OC(C)C1 (centres undefined)	-3	-4	19	-2	3	-9
Nc1cccc(CP(=O)(c2ccccc2)c2ccccc2)c1	x	x	x	3	3	-6
CCN(Cc1ccc(OC)c(F)c1)C(=O)CCl	-5	97*	9	-10	1	10
CCOC(=O)c1cc(-c2ccccc2)sc1N	-5	99*	8	24	1	-12
CCn1c(CSc2nc3ccccc3[nH]2)n[nH]c1=S	1	96*	-7	0	4	1
Cc1ccc(CNC(=O)C2CCN(S(=O)(=O)c3ccc4c(c3)CC(C)N4C(=O)C3CCC3)CC2)o1 (centres undefined)	x	5	18	13	0	-3
